The test system of the data set is MS2 coat protein. Put plainly: apparent Kd, MS2 coat protein; higher = weaker binding; RNA-MaP array; FMN 200 µM where present. Summed up: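 The apparent Kd is the median of filtered binding-curve fits, one per cluster, to green signal normalised to red-channel RNA signal and control-cluster median Fmax. The clusters were on Illumina sequencing chips, and stalled E. coli RNA polymerase had transcribed the designs on them. Titration used SNAP-549-labelled MS2 coat protein from 0.7 or 1.5 nM, doubling to 3 µM, without and then with constant ligand, in 100 mM Tris-HCl pH 7.5, 80 mM KCl, 4 mM MgCl2, BSA, DTT, yeast tRNA and Tween-20.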

Setting [1] is: designed as: OFF switch for flavin mononucleotide, no ligand.
Setting [2] is: ligand present: flavin mononucleotide, designed as: OFF switch for flavin mononucleotide.
Setting [3] is: designed as: ON switch for flavin mononucleotide, no ligand.
Setting [4] is: ligand present: flavin mononucleotide, designed as: ON switch for flavin mononucleotide.

The results in this text go back to the EternaBench riboswitch data.

Consider “GCCAGAGCAGGAUAUUCAAUAAUCCACAUGAGGAUCACCCAUGUCCAGCGAAAGCUGGAGGGAGAAGGGCUCUGGC”, for which the “apparent Kd” value is 94.2 nM under setting [1] and 35.1 nM under setting [2].
Taken in the same sequence, the figures for “GUUGUUACUGAGGAUAUUAUUUUAUUCGACUGAUAAGAAGGCAGUACAUGAGGAUCACCCAUGUGGGUAGCCAG” were 27.9 nM and 170 nM.
As to “GUUUCUAUAAGUUAUAAUAAAUAGUCAGAAGGUGAUACUACGACAUGAGGAUCACCCAUGUUUUUCAAGGAUAUGAUGUUACUC”, the “apparent Kd” value under setting [3] is 373 nM and the “apparent Kd” value under setting [4] was 50 nM.
Taken in the same sequence, the figures for “ACAUGAGGAUCACCCAUGUUCACAUAGGAUAUUGAUUAUAUUGGUUAUAGAAUAGUUAUAAUGCUCAAGAAGGAUGCCAGUUGU” were 11 nM and 8.94 nM.
“GCACGGCAUGUAGGAUAUCGAGCGCCGGGCGCUCGAGAAGGACAUGAGGAUCACCCAUGUGCUCACAGUGAGUGAGUGCUGUGC”: the “apparent Kd” value under setting [1] came out at 19.6 nM and the “apparent Kd” value under setting [2] was 37.4 nM.
Taken in the same sequence, the figures for “AAAAUGUCAGGAUAUUGUUAGUUUAGUUGUUUGUAUUAGUUCGAGAAGGGACAUGAGGAUCACCCAUGUUGAAA” were 33.8 nM and 33 nM.
Turning to “AAAAAACAUGAGGAUCACCCAUGUGAGGAUAUGACGUAAAUAAAGAAAGAAGAAAUCGUCAGAAGGCACACCUA”, the “apparent Kd” value runs as follows: under setting [1], 52.7 nM; under setting [2], 79.3 nM.
Turning to “CAGGUAGACUGAGGAUAUACAUGACUUAGUCUAUCUAGGUCAUUAACCACAUGAGGAUCACCCAUGUAGAAGGCAGUCUGCCUG”, the “apparent Kd” value came out at 16.3 nM under setting [1] and 19.6 nM under setting [2].
As for “ACUGGUGCAGGAUAUGCAAUCGUGCUUCGGCACGUAAGAUCACAUGAGGAUCACCCAUGUAGAAGGGCACCAGU”, the “apparent Kd” value is, setting by setting: under setting [1], 20.3 nM; under setting [2], 65.7 nM.
Turning to “GGAGCAGGGUCAGGAUAUGUAGGUAGACGGCAAAUAGAAGGGACAUGAGGAUCACCCAUGUAACAUUAAAAUGAAGCAAGGGAG”, the “apparent Kd” value is, setting by setting: under setting [1], 66.4 nM; under setting [2], 71.5 nM.
With “AGAAACUACGAGAAGGACAUGUGGUCCUUCAAAAACAUGAGGAUCACCCAUGUAGGAUAUCGUAGUUUCAGGAUCGUGAGAUCA”, the “apparent Kd” value runs as follows: under setting [1], 37.6 nM; under setting [2], 22.8 nM.
Take “CCCUCACAUGAGGAUCACCCAUGUUAGGAUAUCUACCAGGAGCUUUGAAUUGCCCAACGGAGAAGGAACGUGCA”: the “apparent Kd” value is, setting by setting: under setting [1], 16.9 nM; under setting [2], 17.4 nM.
For “UUGAUUAUACAAGGAUAUCAAUUGUAUACAAGUCUUACAUGAGGAUCACCCAUGUUAAAUUUUUUUGAGAAGGUGUGUUUUCAG”, the “apparent Kd” value was determined as 32.2 nM under setting [3] and 29.5 nM under setting [4].
Consider “AGCUGUGGCCGAGGAUAUCUAUCCAAAAUAACCGAAAUAUAAUCGGACAUGAGGAUCACCCAUGUAGAGAAGGCGGUCUCAGCA”, for which the “apparent Kd” value was found to be 24.3 nM under setting [1] and 37 nM under setting [2].
Consider “AAACAUGUCCGAGGAUAUCUGAGAACAUUUUCAAGAGAAGGCGGACAUGAGGAUCACCCAUGUCUCUCCUCAUCAACUCCAAAU”, for which the “apparent Kd” value is 6.37 nM under setting [1] and 17.3 nM under setting [2].
For the sequence “AUCAGCUCGUCAGGAUAUACGUCACUGCGUCAGCAGUGUGGUAAGCUCACAUGAGGAUCACCCAUGUAGAAGGGACGAGCUGAU”, the “apparent Kd” value runs as follows: under setting [1], 6.48 nM; under setting [2], 22.9 nM.
Taken in the same sequence, the figures for “GCAGUACGCCUGGCAAUUUGCAAGCAGGAUAUCAGGCACCGUGAGACAUGAGGAUCACCCAUGUCUGAGAAGGGCUGGAGUUGC” were 9.68 nM and 18.9 nM.
“AGAAACUACGAGAAGGACAAAAACGGUGCCGCAAACAUGAGGAUCACCCAUGUAGGAUAUCGUAGUUUCAGGAUCGUGAGAUCA”: the “apparent Kd” value under setting [1] came to 14.2 nM and the “apparent Kd” value under setting [2] was determined as 84.7 nM.
Taken in the same sequence, the figures for “UGUUGUUGAUAGGAUAUACUUGUAGGAGUUGUAGUAGAAGGAUCUACAUGAGGAUCACCCAUGUAGGAGUGAGU” were 17.5 nM and 17.2 nM.
Taken in the same sequence, the figures for “CACCGUUACAGAGGAUAUGACACAUGAGGAUCACCCAUGUAAUAAAUGAGAAUUUCGAAUGUAACUCAGAAGGCUGGAAUCGGC” were 30.5 nM and 52.8 nM.
